According to paper PMC8266253 (Journal of Enzyme Inhibition and Medicinal Chemistry, 2021):
Where a chain is given by its changes, count along the chain named. Read-outs that look alike come from different tables or passages of the source.

Experiments:
AKR1C1 = target: T1, AKR1C1 (Homo sapiens, UniProt Q04828); assay: Inhibition assay for recombinant AKR1C1; type: biochemical; settings: for inhibition at 10 µM: pH 9, read-out: AKR1C1 Inhibition (%) 10 μM
T1 sequence (Q04828 1-323): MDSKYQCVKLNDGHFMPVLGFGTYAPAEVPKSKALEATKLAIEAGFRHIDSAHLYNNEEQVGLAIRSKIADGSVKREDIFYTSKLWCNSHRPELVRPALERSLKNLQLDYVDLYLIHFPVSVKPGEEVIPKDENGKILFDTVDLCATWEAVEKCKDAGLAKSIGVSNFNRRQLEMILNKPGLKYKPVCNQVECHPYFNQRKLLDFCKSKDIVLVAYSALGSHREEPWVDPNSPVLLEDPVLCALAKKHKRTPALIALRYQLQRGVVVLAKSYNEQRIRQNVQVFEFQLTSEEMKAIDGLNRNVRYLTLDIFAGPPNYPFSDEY
Outline: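 Human recombinant AKR1C1 oxidising 1-acenaphthenol (90 µM final) with 2.3 mM NAD⁺, in 0.09 M potassium phosphate pH 9.0, 0.005% Triton X-114, 0.05% DMSO. Test compound is added in DMSO, and 0.1 µM enzyme starts the reaction. NADH rise at 340 nm gives initial velocities. Runs are in duplicate, two independent experiments. IC50 comes from residual activity vs log inhibitor; inhibition type, KM, KI and α come from kinetic fitting.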

AKR1C2 = target: T2, AKR1C2 (Homo sapiens, UniProt P52895); assay: Inhibition assay for recombinant AKR1C2; type: biochemical; settings: for inhibition at 10 µM: pH 9, read-out: AKR1C2 Inhibition (%) 10 μM
T2 sequence (P52895 1-323): T1 sequence (Q04828 1-323) with T38V, R47H, L54V, C87S, V151M, R170H, Q172L
Outline: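 Rates are followed as NADH absorbance increase at 340 nm, with recombinant AKR1C2 (0.3 µM, added last) and 180 µM final 1-acenaphthenol. The mix is 2.3 mM NAD⁺, 0.09 M potassium phosphate pH 9.0, 0.005% Triton X-114 and 0.05% DMSO, plus test compound in DMSO. Duplicates, two independent experiments. IC50 is fitted from residual activity vs log concentration; inhibition mode, KM, KI and α are fitted from kinetics.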

[1] = pH 9, read-out: AKR1C1 Inhibition (%) 100 μM
[2] = pH 9, read-out: AKR1C2 Inhibition (%) 100 μM

Structure (SMILES)	IC50 (AKR1C1)	inhibition at 10 µM (AKR1C1)	inhibition at 100 µM (AKR1C1; [1])	IC50 (AKR1C2)	inhibition at 10 µM (AKR1C2)	inhibition at 100 µM (AKR1C2; [2])	Ki (AKR1C1)	Type of inhibition of AKR1C1 (AKR1C1; kinetic studies)	inhibition at 100 µM (AKR1C1; read-out: Biological activity AKR1C1 (biological inhibition at 100 μM))	inhibition at 100 µM (AKR1C2; read-out: Biological activity AKR1C2 (biological inhibition at 100 μM))
C[C@@]12CC[C@@H]3c4cc(Br)c(O)c(Cl)c4CC[C@H]3[C@@H]1CCC2=O [2_2Br,4Cl, 2-bromo-4-chloro-3-hydroxy-13α-oestra-1,3,5(10)-trien-17-one]	1700 nM	80%	92.3%	3100 nM	80%	99%				
C[C@@]12CC[C@@H]3c4cc(Br)c(O)c(I)c4CC[C@H]3[C@@H]1CCC2=O [2_2Br,4I, 2-bromo-3-hydroxy-4-iodo-13α-oestra-1,3,5(10)-trien-17-one]	7200 nM	67%	100%	4400 nM	75%	100%				
C[C@@]12CC[C@@H]3c4cc(Cl)c(O)c(Br)c4CC[C@H]3[C@@H]1CCC2=O [2_2Cl,4Br, 4-bromo-2-chloro-3-hydroxy-13α-oestra-1,3,5(10)-trien-17-one]	1900 nM	80%	93.9%		65%	91.9%				
C[C@@]12CC[C@@H]3c4cc(Cl)c(O)c(I)c4CC[C@H]3[C@@H]1CCC2=O [2_2Cl,4I, 2-chloro-3-hydroxy-4-iodo-13α-oestra-1,3,5(10)-trien-17-one]		50%	82.6%	4600 nM	73%	89.2%				
C[C@@]12CC[C@@H]3c4cc(I)c(O)c(Br)c4CC[C@H]3[C@@H]1CCC2=O [2_2I,4Br, 4-bromo-3-hydroxy-2-iodo-13α-oestra-1,3,5(10)-trien-17-one]	700 nM	90.7%	93.4%		59.5%	74.7%	570 nM	mixed type of inhibition	93.4%	74.7%
C[C@@]12CC[C@@H]3c4cc(I)c(O)c(Cl)c4CC[C@H]3[C@@H]1CCC2=O [2_2I,4Cl, 4-chloro-3-hydroxy-2-iodo-13α-oestra-1,3,5(10)-trien-17-one]	800 nM	90%	99%	7100 nM	73%	87.5%				
